Among the data in ChEMBL document CHEMBL1131071, “Design and synthesis of brefeldin A sulfide derivatives as prodrug candidates with enhanced aqueous solubilities” (1998) are GI50 values, retold here.

Holding throughout (type): functional
What all share (settings): Homo sapiens

One test deals with SF-539. Put plainly: Cytotoxicity against CNS SF-539 cancer cell cultures. Summed up:
(§1)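 Human cancer cell lines from a panel of about 55, incubated with compound for 72 h (3-day incubation). Values are single determinations or, where given with population standard deviation, two determinations.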

The test system of the next test is DU-145. In words: Cytotoxicity against prostate DU-145 cancer cell cultures. Summed up: as §1
A further test concerns HOP-62. In words: Cytotoxicity against lung HOP-62 cancer cell cultures. Summed up:
as §1

A further test deals with HCT-116. Put plainly: Cytotoxicity against colon HCT116 cancer cell cultures. Summed up:
as §1

A further test deals with OVCAR-3. Put plainly: Cytotoxicity against ovarian OVCAR-3 cancer cell cultures. Summed up: as §1
In the next test the test system is SN12C. In words: Cytotoxicity against renal SN12C cancer cell cultures. Summed up:
as §1

For another test, the system named is UACC-62. Put plainly: Cytotoxicity against melanoma UACC-62 cancer cell cultures. Summed up: as §1
In another test the test system is MDA-MB-435. In words: Cytotoxicity against breast MDA-MB-435 cancer cell cultures. Summed up:
as §1

Regarding `C[C@H]1CCC/C=C/[C@@H]2C[C@H](O)C[C@H]2[C@H](O)[C@H](SCC(=O)O)CC(=O)O1`, the GI50 in the test with SF-539 was 34 µM; in the test with DU-145, 38 µM; in the test on HOP-62 it was 30 µM; in the test on HCT-116, 23 µM; in the test with OVCAR-3 it was 30 µM; in the test with SN12C, 39 µM. Also, the figures for the GI50 with UACC-62 and with MDA-MB-435 were 33 µM and 42 µM, respectively.

For the compound `COC(=O)CS[C@@H]1CC(=O)O[C@@H](C)CCC/C=C/[C@@H]2C[C@H](O)C[C@H]2[C@@H]1O`, the GI50 came to 24 µM with SF-539; 30 µM with DU-145; 28 µM in the test with HOP-62; 19 µM in the test with HCT-116; 27 µM in the test on OVCAR-3; 32 µM in the test with SN12C. For the same compound, the GI50 in the test on UACC-62 stood at 6.8 µM; with MDA-MB-435, 30 µM.

Regarding `COC(=O)CS(=O)(=O)[C@@H]1CC(=O)O[C@@H](C)CCC/C=C/[C@@H]2C[C@H](O)C[C@H]2[C@@H]1O`, the GI50 in the test with DU-145 stood at 6 µM; with HOP-62, 5.1 µM; with HCT-116 it was 3.7 µM; in the test with OVCAR-3, 3.2 µM; in the test with SN12C, 3.3 µM; with UACC-62, 5 µM. Moreover, halving of growth with MDA-MB-435 (GI50) required 5.5 µM.

With `COc1ccc(S[C@@H]2CC(=O)O[C@@H](C)CCC/C=C/[C@@H]3C[C@H](O)C[C@H]3[C@@H]2O)cc1`, the GI50 with SF-539 turned out to be 26 µM; in the test with DU-145, 36 µM; with HOP-62, 24 µM; with HCT-116, 33 µM; with OVCAR-3, 22 µM; in the test on SN12C, 30 µM. Moreover, the GI50 with UACC-62 worked out at 29 µM; in the test with MDA-MB-435 it was 19 µM.

For `C[C@H]1CCC/C=C/[C@@H]2C[C@H](O)C[C@H]2[C@H](O)[C@H](SCC(O)CO)CC(=O)O1` (stereo not given in full), the GI50 in the test with SF-539 was found to be 32 µM; with DU-145, 18 µM; in the test on HOP-62, 33 µM; in the test with HCT-116 it was 36 µM; in the test on OVCAR-3, 22 µM; with SN12C it was 34 µM. For the same compound, the GI50 was determined as 16 µM with UACC-62 and 36 µM in the test with MDA-MB-435.

With `C[C@H]1CCC/C=C/[C@@H]2C[C@H](OC(=O)CCCC(=O)O)C[C@H]2[C@H](O)/C=C/C(=O)O1`, the GI50 came to 22 µM in the test on SF-539; 30 µM in the test with DU-145; 33 µM in the test on HOP-62; 21 µM with HCT-116; 20 µM in the test on OVCAR-3; 32 µM with SN12C. For the same compound, the GI50 in the test with MDA-MB-435 amounted to 11 µM.

As for `C[C@H]1CCC/C=C/[C@@H]2C[C@H](OC(=O)CCC(=O)O)C[C@H]2[C@H](O)/C=C/C(=O)O1`, the GI50 was 6.8 µM with DU-145; 3.4 µM with HOP-62; 17 µM with HCT-116; 3.3 µM with OVCAR-3; 1.9 µM in the test on UACC-62.

On to `C[C@H]1CCC/C=C/[C@@H]2C[C@H](O)C[C@H]2[C@H](O)C(O)C(O)C(=O)O1` (stereo not given in full), for which the GI50 with SF-539 is 0.68 µM; in the test with DU-145 it was 6.7 µM; in the test with HOP-62, 5 µM; with HCT-116, 3.4 µM; with OVCAR-3, 2.4 µM; in the test on SN12C, 2.7 µM. The GI50 in the test with UACC-62 is 1.6 µM; in the test with MDA-MB-435, 3.8 µM.

Consider `C[C@H]1CCC/C=C/[C@@H]2C[C@H](OC(=O)CCC(=O)O)C[C@H]2[C@H](OC(=O)CCC(=O)O)/C=C/C(=O)O1`, for which the GI50 in the test on SF-539, in the test with DU-145, with HOP-62, with HCT-116, with OVCAR-3 and in the test with SN12C was over 100 µM throughout. Besides, the 50% growth inhibitory concentration (GI50) with UACC-62 and in the test on MDA-MB-435 was over 100 µM throughout.

In the case of `C[C@H]1CCC/C=C/[C@@H]2C[C@H](O)C[C@H]2[C@H](O)[C@H](SCCN)CC(=O)O1`, the GI50 with SF-539 was found to be 4.9 µM; in the test with HOP-62 it was 3.9 µM; with HCT-116, 3.5 µM; in the test on OVCAR-3, 2.2 µM; with UACC-62, 2.7 µM; with MDA-MB-435, 3.3 µM.

For the compound `C[C@H]1CCC/C=C/[C@@H]2C[C@H](O)C[C@H]2[C@H](O)[C@H](Sc2ccc(O)cc2)CC(=O)O1`, the GI50 in the test on SF-539 was found to be 5.1 µM; with DU-145 it was 6.3 µM; in the test on HOP-62, 3.2 µM; with HCT-116, 2.5 µM; in the test with OVCAR-3 it was 2.4 µM; in the test on SN12C it was 4.4 µM. Besides, the GI50 with UACC-62 stood at 4.8 µM; with MDA-MB-435, 3.3 µM.

As for `C[C@H]1CCC/C=C/[C@@H]2C[C@H](O)C[C@H]2[C@H](O)[C@H]([S+]([O-])CCN)CC(=O)O1` (stereo not given in full), the GI50 with SF-539 stood at 0.02 µM; in the test on DU-145, 0.17 µM; with HOP-62 it was 0.15 µM; in the test on HCT-116, 0.086 µM; in the test on OVCAR-3 it was 0.082 µM; in the test on SN12C, 0.12 µM. The figures for the GI50 in the test with UACC-62 and in the test on MDA-MB-435 were 0.021 µM and 0.055 µM, respectively.

For the compound `C[C@H]1CCC/C=C/[C@@H]2C[C@H](O)C[C@H]2[C@H](O)[C@H]([S+]([O-])CCO)CC(=O)O1` (stereo not given in full), the GI50 turned out to be 0.058 µM in the test with SF-539; 0.26 µM with DU-145; 0.29 µM in the test on HOP-62; 0.21 µM in the test with HCT-116; 0.19 µM in the test on OVCAR-3; 0.65 µM with SN12C. Further, the GI50 with UACC-62 was 0.064 µM; with MDA-MB-435, 0.09 µM.

`C[C@H]1CCC/C=C/[C@@H]2C[C@H](O)C[C@H]2[C@H](O)[C@H](SCCN(C)C)CC(=O)O1`: the GI50 in the test with SF-539 came out at 0.39 µM; in the test with DU-145, 2.4 µM; in the test on HOP-62 it was 0.54 µM; in the test on HCT-116 it was 0.75 µM; in the test with OVCAR-3, 0.54 µM; in the test with SN12C, 1.4 µM. Also, the GI50 in the test with UACC-62 was 0.43 µM; in the test with MDA-MB-435, 0.5 µM.

For `C[C@H]1CCC/C=C/[C@@H]2C[C@H](O)C[C@H]2[C@H](O)[C@H]([S+]([O-])c2ccc(O)cc2)CC(=O)O1` (stereo not given in full), the GI50 in the test with SF-539 was 0.017 µM; with DU-145 it was 0.118 µM; with HOP-62, 0.088 µM; with HCT-116, 0.026 µM; with OVCAR-3, 0.025 µM; in the test on SN12C it was 0.05 µM. Besides, the values for the GI50 with UACC-62 and with MDA-MB-435 were 0.03 µM and 0.042 µM, respectively.

For `C[C@H]1CCC/C=C/[C@@H]2C[C@H](O)C[C@H]2[C@H](O)[C@H]([S+]([O-])CC(N)C(=O)O)CC(=O)O1` (stereo not given in full), the GI50 turned out to be 0.039 µM in the test with SF-539; 0.43 µM in the test with DU-145; 0.7 µM with HOP-62; 0.089 µM in the test on HCT-116; 0.05 µM in the test on OVCAR-3; 0.16 µM in the test with SN12C. The GI50 in the test on UACC-62 worked out at 0.038 µM; in the test on MDA-MB-435 it was 0.05 µM.

As to `C[C@H]1CCC/C=C/[C@@H]2C[C@H](O)C[C@H]2[C@H](O)[C@H]([S+]([O-])CCN(C)C)CC(=O)O1` (stereo not given in full), the GI50 came out at 0.3 µM in the test on SF-539; 0.48 µM with DU-145; 0.35 µM with HOP-62; 0.28 µM with HCT-116; 0.14 µM in the test with OVCAR-3; 0.15 µM with SN12C. Further, the GI50 in the test with UACC-62 amounted to 0.071 µM; in the test on MDA-MB-435 it was 0.41 µM.

For `C[C@H]1CCC/C=C/[C@@H]2C[C@H](OC(=O)CCCC(=O)O)C[C@H]2[C@H](OC(=O)CCCC(=O)O)/C=C/C(=O)O1`, the GI50 with SF-539, in the test on DU-145, with HOP-62, in the test on HCT-116, in the test on OVCAR-3 and in the test with SN12C was over 100 µM in each case. In addition, the 50% growth inhibitory concentration (GI50) in the test on UACC-62 and in the test with MDA-MB-435 was over 100 µM each time.

In the case of `C[C@H]1CCC/C=C/[C@@H]2C[C@H](O)C[C@H]2[C@H](O)[C@H](SCCO)CC(=O)O1`, the GI50 in the test with SF-539 came to 23 µM; in the test on DU-145, 30 µM; with HOP-62 it was 34 µM; with HCT-116 it was 19 µM; in the test with OVCAR-3, 27 µM; with SN12C, 33 µM. For the same compound, the GI50 in the test on UACC-62 stood at 40 µM; in the test on MDA-MB-435 it was 34 µM.

The term GI50 denotes the concentration at which growth is held to half of that of the control. High values mean less potent growth inhibition, low ones more potent growth inhibition.
